According to article PMC6982536 (Nature chemical biology, 2019):

Tests used:
NarX/NarL = type: cell-based
In short: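 HEK293 (37 °C, 5% CO2, DMEM) seeded at 50 000 cells/well 24 h before Lipofectamine 2000 transfection with 400 ng DNA, including NarL and a NarL-inducible Cerulean reporter. After 4 h, medium was replaced with fresh medium ± ligand. At 48 h, cells were Accutase-detached for flow cytometry. Total intensity (mean Cerulean of reporter-positive cells × positive fraction) was normalised to mCherry transfection-control total intensity.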

EF1α promoter = assay: iRFP expression from the EF1α promoter in HEK cells with ligand; type: cell-based; conditions: 1µM of procaterol or 2 µM of epinephrine vs DMEM
In short: (§1)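 HEK293 cultured at 37 °C, 5% CO2 in DMEM were seeded at 50 000 cells/well 24 h before transfection. Transfection used 400 ng reporter-containing DNA with Lipofectamine 2000 (3.75 µl per 1 µg DNA). Four hours later, medium was swapped for fresh medium with or without ligand.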

[1] = biological target: β2AR^∆C::V2R^∆N::H^mut / β-arrestin::N^mut (Homo sapiens, UniProt P07550); assay: GPCR/β-arrestin interaction rewired via TCS; type: cell-based
CMV promoter = assay: iRFP expression from the CMV promoter in HEK cells with ligand; type: cell-based; conditions: 1µM of procaterol or 2 µM of epinephrine vs DMEM
In short: as §1

FKBP/FRB = conditions: read-out: EC50 (published value); cited from earlier work
FKBP/FRB^T2098L = FKBP/FRB^T2098L (Homo sapiens, UniProt P42345+P62942, T2098L); type: cell-based; conditions: high ligand concentration, Fig. 3a conditions 11 and 12
Sequence of FKBP/FRB^T2098L (P62942 whole entry): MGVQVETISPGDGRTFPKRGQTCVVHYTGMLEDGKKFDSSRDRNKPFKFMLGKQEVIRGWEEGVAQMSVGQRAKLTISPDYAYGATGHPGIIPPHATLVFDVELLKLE
Sequence of FKBP/FRB^T2098L (P42345 2012-2144 T2098L limits assumed): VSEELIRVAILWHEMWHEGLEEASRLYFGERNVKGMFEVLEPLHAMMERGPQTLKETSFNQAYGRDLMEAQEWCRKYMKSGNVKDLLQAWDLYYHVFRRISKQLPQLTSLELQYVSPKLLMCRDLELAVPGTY

SMILES | effect on signaling via NarX/NarL system (NarX/NarL; procaterol, Fig. 4b conditions 2 and 3) | effect on EF1α promoter (EF1α promoter) | EC50 [1] | induction of the CMV promoter (CMV promoter) | effect on wild-type NarX/NarL signaling (NarX/NarL; A/C, Fig. 3a conditions 2 and 3) | EC50 (FKBP/FRB) | dynamic range of ligand-induced signaling (FKBP/FRB^T2098L)
CCC(NC(C)C)C(O)c1ccc(O)c2[nH]c(=O)ccc12 (stereo not drawn) [Procaterol] | did not affect | not affected | 5 nM | factor of two | – | – | –
CNC[C@H](O)c1ccc(O)c(O)c1 [Epinephrine] | – | not affected | – | factor of two | – | – | –
CO[C@H]1[C@@H](O)[C@H](C)C[C@H](C)/C=C/C=C/C=C(\C)[C@@H](c2c[nH]c3c(C)cccc23)C[C@@H]2CC[C@@H](C)[C@@](O)(O2)C(=O)C(=O)N2CCCC[C@H]2C(=O)O[C@H]([C@H](C)C[C@@H]2CC[C@@H](O)[C@H](OC)C2)C[C@H](O)[C@H](C)/C=C(\C)[C@H]1O [A/C, C16-(S)-7-methylindolerapamycin] | – | – | – | – | did not affect | 10 nM | above 3 orders of magnitude
